Read-outs that look alike come from different tables or passages of the source.
What was measured:
male C57/Bl6J mice [1] = assay: Drug discrimination, mice trained to discriminate 0.3 mg/kg JWH-018 from vehicle; type: in vivo, mouse; details: for Response rates compared to vehicle: 1 mg/kg JWH-018, 10 mg/kg THC, JWH-073 across the dose range tested; for Fold less potent than JWH-018 in JWH-018 discrimination: from ED50 values; for ED50 for substitution for the 0.3 mg/kg JWH-018 training dose / Substitution for the 0.3 mg/kg JWH-018 training dose: i.p.; for ED50 for substitution for the 0.3 mg/kg JWH-018 training dose: 30 min before session; for Substitution for the 0.3 mg/kg JWH-018 training dose: percentage of responses on JWH-018-associated lever
male ICR mice [2] = assay: Functional observational battery; type: in vivo, mouse; details: i.v.; for FOB Home cage activity: doses with significant differences vs vehicle: CNS Activity domain, ↓ decrease vs vehicle, N = 6/dose; for FOB Forelimb placing: doses with significant differences vs vehicle / FOB Gait: doses with significant differences vs vehicle / FOB Muscle tone: doses with significant differences vs vehicle / FOB Posture: doses with significant differences vs vehicle: Muscle tone/Equilibrium domain; for FOB Approach response: doses with significant differences vs vehicle / FOB Startle response: doses with significant differences vs vehicle: Sensorimotor Reactivity domain
Outline: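 Male ICR mice, each given one dose only, n=6 per dose; housed at 20–22°C on a 12-h light/dark cycle with food ad libitum. Approach and startle after observer interference were scored as categorical measures. Each compound's vehicle group was pooled into one vehicle group, and each dose was compared with it. Tests: Fisher's exact (categorical), Kruskal-Wallis (ordinal), one-way ANOVA (continuous).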

5-HT2B [3] = biological target: T1, 5-HT2B (Homo sapiens, UniProt P41595); assay: NIMH PDSP secondary binding assay, 5-HT2B
5-HT2B [4] = biological target: T1, 5-HT2B; assay: 5-HT2B antagonism functional assay; type: cell-based
hERG = hERG (Homo sapiens, UniProt Q12809); assay: hERG channel assay; type: cell-based
[5] = Urinary metabolite identification; type: in vivo, mouse; details: II = glucuronic acid conjugate; X = identified
male ICR mice [6] = assay: FOB, cannabinoid receptor antagonism of 3 mg/kg JWH-018 effects; type: in vivo, mouse
GABA: PBR = GABA: PBR (Rattus norvegicus, UniProt P16257); assay: NIMH PDSP secondary binding assay, PBR; parameters: species or system human
5-HT6 = 5-HT6 (Homo sapiens, UniProt P50406); assay: NIMH PDSP secondary binding assay, 5-HT6; details: read-out: 5-HT6 binding affinity Ki; mean of 3 replications
male C57/Bl6J mice [7] = assay: Drug discrimination, mice trained to discriminate 5.6 mg/kg THC from vehicle; type: in vivo, mouse
5-HT2C = biological target: T2, 5-HT2C (Homo sapiens, UniProt P28335); assay: NIMH PDSP secondary binding assay, 5-HT2C; details: read-out: 5-HT2C binding affinity Ki; mean of 3 replications
T2 sequence (P28335 33-458): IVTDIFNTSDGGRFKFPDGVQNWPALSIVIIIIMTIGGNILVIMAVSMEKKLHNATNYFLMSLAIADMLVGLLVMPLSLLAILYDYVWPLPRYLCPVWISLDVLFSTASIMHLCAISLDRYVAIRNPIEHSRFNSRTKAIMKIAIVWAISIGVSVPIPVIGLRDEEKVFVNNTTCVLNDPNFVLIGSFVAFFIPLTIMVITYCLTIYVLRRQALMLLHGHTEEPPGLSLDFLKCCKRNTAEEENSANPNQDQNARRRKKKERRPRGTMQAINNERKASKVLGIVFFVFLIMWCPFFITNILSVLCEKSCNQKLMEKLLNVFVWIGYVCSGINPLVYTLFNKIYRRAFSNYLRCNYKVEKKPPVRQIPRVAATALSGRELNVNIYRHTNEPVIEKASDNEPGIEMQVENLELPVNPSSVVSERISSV

[8] = CNS Excitability domain, ↑ increase vs vehicle, ---- no significant effect
[9] = categorical, ---- no significant effect
[10] = read-out: 5-HT2B binding affinity Ki, mean of 3 replications
[11] = read-out: 5-HT2B Antagonism IC50, mean of 3 replicates
[12] = inhibition of hERG channels, mean of 3 replicates
[13] = read-out: hERG Channels EC50, inhibition of hERG channels, mean of 3 replicates
[14] = Autonomic Effects domain, categorical, ---- no significant effect

T1 sequence (P41595 whole entry): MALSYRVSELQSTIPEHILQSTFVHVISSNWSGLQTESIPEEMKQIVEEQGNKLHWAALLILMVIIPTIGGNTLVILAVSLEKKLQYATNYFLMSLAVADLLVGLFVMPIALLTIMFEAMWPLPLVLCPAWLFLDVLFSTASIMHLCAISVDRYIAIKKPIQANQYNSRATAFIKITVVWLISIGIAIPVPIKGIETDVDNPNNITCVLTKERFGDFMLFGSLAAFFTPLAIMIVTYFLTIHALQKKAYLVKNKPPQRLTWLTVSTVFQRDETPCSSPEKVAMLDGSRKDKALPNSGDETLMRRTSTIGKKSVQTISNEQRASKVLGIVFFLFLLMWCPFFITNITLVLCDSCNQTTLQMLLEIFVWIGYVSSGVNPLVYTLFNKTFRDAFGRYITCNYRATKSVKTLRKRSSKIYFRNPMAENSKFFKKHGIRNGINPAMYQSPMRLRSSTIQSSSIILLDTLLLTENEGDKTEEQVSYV
Chain of hERG (Q12809 whole entry): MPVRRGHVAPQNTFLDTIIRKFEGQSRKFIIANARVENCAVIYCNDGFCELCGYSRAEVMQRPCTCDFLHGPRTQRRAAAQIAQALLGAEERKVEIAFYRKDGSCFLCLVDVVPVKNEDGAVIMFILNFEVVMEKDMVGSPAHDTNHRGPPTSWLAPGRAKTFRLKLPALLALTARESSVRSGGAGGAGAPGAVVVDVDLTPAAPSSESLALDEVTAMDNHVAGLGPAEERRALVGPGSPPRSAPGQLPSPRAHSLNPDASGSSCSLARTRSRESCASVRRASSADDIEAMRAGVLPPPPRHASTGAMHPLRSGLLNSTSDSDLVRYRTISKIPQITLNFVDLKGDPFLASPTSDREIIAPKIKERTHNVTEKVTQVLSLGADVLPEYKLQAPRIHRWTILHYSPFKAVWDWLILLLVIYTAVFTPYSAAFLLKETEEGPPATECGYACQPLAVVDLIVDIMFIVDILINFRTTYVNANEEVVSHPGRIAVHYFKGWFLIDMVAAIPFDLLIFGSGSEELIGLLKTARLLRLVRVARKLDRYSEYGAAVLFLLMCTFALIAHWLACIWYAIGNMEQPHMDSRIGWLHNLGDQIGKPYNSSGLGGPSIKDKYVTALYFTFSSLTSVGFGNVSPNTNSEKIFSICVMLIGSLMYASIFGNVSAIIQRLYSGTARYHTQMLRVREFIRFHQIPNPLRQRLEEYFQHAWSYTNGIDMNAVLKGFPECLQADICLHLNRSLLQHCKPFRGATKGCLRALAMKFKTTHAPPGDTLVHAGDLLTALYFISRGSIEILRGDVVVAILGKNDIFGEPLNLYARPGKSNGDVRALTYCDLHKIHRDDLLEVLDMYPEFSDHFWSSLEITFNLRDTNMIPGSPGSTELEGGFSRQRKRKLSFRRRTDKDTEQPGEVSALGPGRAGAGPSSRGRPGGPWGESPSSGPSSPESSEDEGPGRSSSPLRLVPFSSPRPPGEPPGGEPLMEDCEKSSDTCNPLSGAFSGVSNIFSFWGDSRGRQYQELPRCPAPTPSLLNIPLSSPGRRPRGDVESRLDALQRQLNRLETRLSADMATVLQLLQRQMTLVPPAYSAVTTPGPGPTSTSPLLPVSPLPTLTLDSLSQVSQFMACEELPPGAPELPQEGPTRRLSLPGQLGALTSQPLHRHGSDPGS
Chain of GABA: PBR (P16257 whole entry): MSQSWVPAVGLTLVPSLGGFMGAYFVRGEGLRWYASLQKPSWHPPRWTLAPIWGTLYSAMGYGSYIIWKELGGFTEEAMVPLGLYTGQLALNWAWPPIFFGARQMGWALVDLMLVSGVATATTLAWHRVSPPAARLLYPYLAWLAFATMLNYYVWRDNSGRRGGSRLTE
Chain of 5-HT6 (P50406 whole entry): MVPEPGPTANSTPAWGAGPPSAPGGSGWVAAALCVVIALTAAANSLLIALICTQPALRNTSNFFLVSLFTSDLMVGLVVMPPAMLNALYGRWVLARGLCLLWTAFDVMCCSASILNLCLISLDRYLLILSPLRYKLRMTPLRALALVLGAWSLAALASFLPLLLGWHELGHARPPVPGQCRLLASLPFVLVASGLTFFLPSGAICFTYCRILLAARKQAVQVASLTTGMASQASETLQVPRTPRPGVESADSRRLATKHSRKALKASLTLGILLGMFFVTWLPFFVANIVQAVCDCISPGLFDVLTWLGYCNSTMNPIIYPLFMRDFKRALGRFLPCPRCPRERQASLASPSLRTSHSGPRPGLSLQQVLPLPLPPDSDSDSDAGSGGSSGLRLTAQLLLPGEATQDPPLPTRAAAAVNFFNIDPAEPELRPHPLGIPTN

| Compound | Response rates compared to vehicle (male C57/Bl6J mice [1]) | Substitution for the 0.3 mg/kg JWH-018 training dose (male C57/Bl6J mice [1]) | FOB Home cage activity: doses with significant differences vs vehicle (male ICR mice [2]) | FOB Tail elevation: doses with significant differences vs vehicle (male ICR mice [2]; [8]) | FOB Forelimb placing: doses with significant differences vs vehicle (male ICR mice [2]; [9]) | FOB Gait: doses with significant differences vs vehicle (male ICR mice [2]; [9]) | FOB Muscle tone: doses with significant differences vs vehicle (male ICR mice [2]; [9]) | FOB Posture: doses with significant differences vs vehicle (male ICR mice [2]; [9]) | FOB Approach response: doses with significant differences vs vehicle (male ICR mice [2]; [9]) | FOB Startle response: doses with significant differences vs vehicle (male ICR mice [2]; [9]) | Ki (5-HT2B [3]; [10]) [µM] | 5-HT2B Antagonism Emax (5-HT2B [4]; mean of 3 replicates) [%] | IC50 (5-HT2B [4]; [11]) [µM] | hERG Channels Emax (hERG; [12]) | EC50 (hERG; [13]) [µM] | FOB Tonus: doses with significant differences vs vehicle (male ICR mice [2]; [8]) | also measured |
| --- | --- | --- | --- | --- | --- | --- | --- | --- | --- | --- | --- | --- | --- | --- | --- | --- | --- |
| CCCCn1cc(C(=O)c2cccc3ccccc23)c2ccccc21 [JWH-073] | significant decreases were not observed | fully and dose-dependently substituted | ↓ (0.3-3) mg/kg | ↑ (1) mg/kg | (0.3) mg/kg | (0.3-3) mg/kg | (1-3) mg/kg | (1-3) mg/kg | (1-3) mg/kg | (3) mg/kg | 0.184 | 100 | 19.3 | 59% | 9.71 | – | Fold less potent than JWH-018 in JWH-018 discrimination (male C57/Bl6J mice [1]): about 5 fold; ED50 for substitution for the 0.3 mg/kg JWH-018 training dose (male C57/Bl6J mice [1]): 2.11 µmol/kg |
| CCCCCn1cc(C(=O)c2ccc(CC)c3ccccc23)c2ccccc21 [JWH-210] | – | – | ↓ (0.1-3) mg/kg | – | – | (0.1-3) mg/kg | (0.3-3) mg/kg | (0.1-3) mg/kg | – | (0.3-3) mg/kg | – | 100 | 2870 | lacked efficacy | – | – | FOB Exophthalmus: doses with significant differences vs vehicle (male ICR mice [2]; [14]): (0.3) mg/kg; Monohydroxylation metabolite in urine, phase II [5]: no monohydroxyl glucuronide was observed; hERG Channels EC50 (hERG; [12]): Not active |
| CCCCCn1cc(C(=O)c2ccc(OC)c3ccccc23)c2ccccc21 [JWH-081] | – | – | ↓ (0.1-1) mg/kg | – | – | (0.3-1) mg/kg | (0.3) mg/kg | (0.3-1) mg/kg | (1) mg/kg | (1) mg/kg | – | – | – | lacked efficacy | – | – | 5-HT2B Antagonism IC50 (5-HT2B [4]; mean of 3 replicates): Not active; hERG Channels EC50 (hERG; [12]): Not active |
| CCCCCn1cc(C(=O)c2cccc3ccccc23)c2ccccc21 [JWH-018, 1-pentyl-3-(1-naphthoyl)indole] | significantly decreased response rates | fully and dose-dependently substituted | ↓ (0.1-3) mg/kg | ↑ (1) mg/kg | (3) mg/kg | (0.1-3) mg/kg | (0.1-3) mg/kg | (0.1-3) mg/kg | (0.3-3) mg/kg | (3) mg/kg | – | – | – | Full efficacy | – | ↑ (1) mg/kg | Responding on the JWH-018-associated lever at the training dose (male C57/Bl6J mice [1]; 0.3 mg/kg JWH-018): > 85%; FOB Clonus: doses with significant differences vs vehicle (male ICR mice [2]; [8]): ↑ (0.3) mg/kg; Ki (5-HT2B [3]): 0.316 µM; IC50 (5-HT2B [4]): 33.2 µM; Emax (5-HT2B [4]; read-out: 5-HT2B Antagonism Emax): 100%; Muscle tone in FOB antagonism study (male ICR mice [6]; 3 mg/kg JWH-018 i.v. alone, or co-administration of 3 mg/kg rimonabant i.p.): Hypertonia; EC50 (hERG): 236 µM; Emax (hERG; human, stably transfected cell line expressing hERG channels): 100%; Ki (GABA: PBR): 0.673 µM |
| CCCCCc1cc(O)c2c(c1)OC(C)(C)[C@@H]1CCC(C)=C[C@@H]21 [THC, Δ^9-tetrahydrocannabinol, reference compound] | significantly decreased response rates | fully and dose-dependently substituted | ↓ (0.3-10) mg/kg | ↑ (3) mg/kg | – | – | – | (3-10) mg/kg | – | – | 0.765 | – | – | – | – | – | Fold less potent than JWH-018 in JWH-018 discrimination (male C57/Bl6J mice [1]): ~10 fold; ED50 for substitution for the 0.3 mg/kg JWH-018 training dose (male C57/Bl6J mice [1]): 4.08 µmol/kg |
| O=C(c1cccc2ccccc12)c1cn(CCCCCF)c2ccccc12 [AM-2201] | – | – | ↓ (0.03-1) mg/kg | – | – | – | (0.1-1) mg/kg | (0.03-1) mg/kg | (0.1-1) mg/kg | – | 0.192 | 100 | 23.9 | 70% | 3.35 | ↑ (0.3-1) mg/kg | Ki (5-HT6): 0.693 µM |
| SR144528 [reference compound] | – | – | – | – | – | – | – | – | – | – | – | – | – | – | – | – | FOB selected measures, antagonist 3 mg/kg i.p. plus vehicle (male ICR mice [6]; rimonabant/vehicle and SR144528/vehicle groups, all mice): Normal responses |
| CN1CCN2c3ccccc3Cc3ccccc3C2C1 (centres unmarked) [mianserin] | – | failed to substitute for or antagonize | – | – | – | – | – | – | – | – | – | – | – | – | – | – | Responding on the JWH-018 lever, 3 mg/kg mianserin co-administered with 0.3 mg/kg JWH-018 (male C57/Bl6J mice [1]; compared to 0.3 mg/kg JWH-018 alone): significantly decreased; Responding on the JWH-018 lever, 3 mg/kg mianserin (plus vehicle) (male C57/Bl6J mice [1]; compared to vehicle alone): significantly increased; Substitution of the JWH-018 training dose (0.3 mg/kg), mianserin at doses up 1 mg/kg (male C57/Bl6J mice [1]; mianserin plus 0.3 mg/kg JWH-018): not altered; Overall response rate, mianserin 1 and 3 mg/kg administered with JWH-018 (male C57/Bl6J mice [1]; mouse, in vivo): significantly suppressed; Percentage of THC-lever responding, mianserin 0.1, 0.3, and 3 mg/kg (male C57/Bl6J mice [7]; co-administered with either vehicle or 5.6 mg/kg THC): did not alter this pattern; Percentage of THC-lever responding, 1 mg/kg mianserin plus 5.6 mg/kg THC (male C57/Bl6J mice [7]; compared to 5.6 mg/kg THC alone): significantly lower; Substitution for THC in mice trained to discriminate THC (male C57/Bl6J mice [7]; mianserin tested alone, i.p.): did not substitute; Overall responding on both levers (response rate), 3 mg/kg mianserin (male C57/Bl6J mice [7]; with vehicle or THC): significantly suppressed |
| CCCCCn1cc(C(=O)Cc2ccccc2)c2ccccc21 [JWH-167] | – | – | ↓ (3-30) mg/kg | – | (10-30) mg/kg | (3-30) mg/kg | (3-30) mg/kg | (1-30) mg/kg | (3-30) mg/kg | (3-30) mg/kg | 1.25 | 100 | 47.7 | 81% | 13.8 | ↑ (10) mg/kg | FOB Exophthalmus: doses with significant differences vs vehicle (male ICR mice [2]; [14]): (1) mg/kg; FOB Piloerection: doses with significant differences vs vehicle (male ICR mice [2]; [14]): (10-30) mg/kg; Ki (5-HT2C): 4.82 µM |
| Cc1c(C(=O)NN2CCCCC2)nn(-c2ccc(Cl)cc2Cl)c1-c1ccc(Cl)cc1 [rimonabant] | – | – | – | – | – | – | – | – | – | – | – | – | – | – | – | – | Response rates in antagonism tests (male C57/Bl6J mice [1]; 3 mg/kg antagonist with vehicle or 0.3 mg/kg JWH-018): significantly decreased |

Source: article PMC5028280 (Neuropharmacology, 2016)
